The values below come from ChEMBL document CHEMBL1134361, “C-Isoprenylation of flavonoids enhances binding affinity toward P-glycoprotein and modulation of cancer cell chemoresistance” (J Med Chem, 2001).

The structures appear in SMILES notation.

For one series, the system named is K562. As to the kind of experiment: Relative daunomycin accumulation was determined in PgP-positive leukemic K562/R7 cells with daunomycin at a concentration of 10 uM. The series is classed as functional, Homo sapiens. The essentials: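 K562/R7 human leukemic cells with high Pgp (1 million/mL RPMI 1640) incubated 1 h at 37 °C with 10 µM daunomycin (final), with or without 10 µM modulator. Cells washed three times in ice-cold PBS, kept on ice, intracellular drug fluorescence read by flow cytometry. Fluorescence shift expressed relative to that of 2 µM cyclosporin A reference. Duplicates, at least three experiments.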

Series [1] is described as follows: Direct binding to PgP recombinant cytosolic domain was measured by percent maximal quenching of the intrinsic fluorescence. The series is classed as ADME. Conditions: cytosol. The gist of the method: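 Recombinant C-terminal cytosolic NBD2 of Pgp at 0.5 µM in 20 mM potassium phosphate pH 6.8 with 0.5 M NaCl, 20% glycerol and 0.01% heptylcarbamoyl glucopyranoside detergent, 25 °C. Excitation at 295 nm, emission scanned 310–360 nm and integrated, buffer-corrected. Ligand added stepwise up to 20 µM. Inner-filter correction used N-acetyltryptophanamide. Curve fitting gave K_D and percent maximal quenching.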

Series [2] in a line: Partition coefficient (logP). In kind it is physicochemical. To be noted: octanol/water. The gist of the method:
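Log P estimated by extrapolation from a log P vs R_M calibration curve built with quercetine and platanetine data.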

A short description of series [3]: Effect of Chrysin Alkylation on the Binding to PgP Cytosolic Domain. The series is classed as ADME. The gist of the method:
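Recombinant Pgp C-terminal cytosolic domain NBD2 (0.5 µM) in 20 mM potassium phosphate pH 6.8 with 0.5 M NaCl, 20% glycerol and 0.01% heptylcarbamoyl glucoside, 25 °C. Ligand titrated in aliquots up to 20 µM. Tryptophan fluorescence (ex 295 nm, em 310–360 nm) integrated; inner-filter corrected with N-acetyltryptophanamide. Curve fit gave KD and percent maximal quenching.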

Series [4] in a line: Hydrophobicity index was determined in C18 reverse phase silica gel 20 * 20 cm plates in methanol:water (8:2). The series is classed as ADME.

As usually defined, the logP is the decadic logarithm of the partition coefficient of the neutral form, usually between octanol and water. Low readings indicate a more hydrophilic compound, high ones a more lipophilic compound. One may read the Kd as the free concentration of one partner at which half of the binding sites on the other are occupied at equilibrium, for simple one-to-one binding. `Cc1c(O)cc2oc(-c3ccccc3)cc(=O)c2c1O` showed a Relative daunomycin accumulation in the series with K562 of 0.2. In series [1], the “Delta Fmax” value was found to be 46.6%. The logP in series [2] was 5.85. For the same compound, the Kd in series [3] was 3.1 µM. In series [4], this compound had a Hydrophobicity index of 0.512.
The like results for `CC(C)=CCc1c(O)cc2oc(-c3ccccc3)cc(=O)c2c1O` were, in that order, 0.83, 83.4%, 6.15, 0.3 µM and 0.812.
Regarding `CC(C)c1c(O)cc2oc(-c3ccccc3)cc(=O)c2c1O`, the Relative daunomycin accumulation with K562 was 0.24. Further, the “Delta Fmax” value in series [1] is recorded as 39%. The logP in series [2] was 5.95. The same compound yielded a Kd in series [3] of 0.21 µM. This compound registered a Hydrophobicity index in series [4] of 0.608.
In the series on K562, `O=c1cc(-c2ccccc2)oc2c(Cc3ccccc3)c(O)c(Cc3ccccc3)c(O)c12` returned a Relative daunomycin accumulation of 0.39. The “Delta Fmax” value in series [1] is recorded as 40.9%. The compound also came in with a logP in series [2] of 6.41. For the same compound, the Kd in series [3] stood at 0.036 µM. In addition, the Hydrophobicity index in series [4] stood at 1.06.
For `CC(C)=CCC/C(C)=C\Cc1c(O)cc2oc(-c3ccccc3)cc(=O)c2c1O` the same measures were 0.81, 48.2%, 6.64, 0.045 µM and 1.288.
In the series on K562, `CC(C)Oc1cc(O)c2c(=O)cc(-c3ccccc3)oc2c1` registered a Relative daunomycin accumulation of 0.3. The “Delta Fmax” value in series [1] came out at 53.2%. The logP in series [2] was found to be 6.24. Binding in series [3] was put at a Kd of 1.32 µM. This compound also yielded a Hydrophobicity index in series [4] of 0.898.
For `O=c1cc(-c2ccccc2)oc2cc(OCc3ccccc3)cc(O)c12` the same measures were 0.27, 29.3%, 6.42, 0.068 µM and 1.076.
`O=c1cc(-c2ccccc2)oc2cc(O)c(Cc3ccccc3)c(O)c12` gave a Relative daunomycin accumulation with K562 of 0.09. For the same compound, the “Delta Fmax” value in series [1] was found to be 72.4%. For the same compound, the logP in series [2] came to 6.1. In addition, the Kd in series [3] was determined as 0.34 µM. Also, the Hydrophobicity index in series [4] is recorded as 0.754.
For `O=c1cc(-c2ccccc2)oc2c(Cc3ccccc3)c(O)cc(O)c12` the same measures were 0.25, 99.1%, 6.1, 0.99 µM and 0.754.
`CC(C)Oc1c(C(C)C)c(O)c2c(=O)cc(-c3ccccc3)oc2c1C(C)C` returned a Relative daunomycin accumulation with K562 of 0.29. Further, the “Delta Fmax” value in series [1] is reported as 38.4%. Moreover, the logP in series [2] came to 6.84. Also, the Kd in series [3] amounted to 0.033 µM. For the same compound, the Hydrophobicity index in series [4] is 1.479.
For `CC(C)=CCC/C(C)=C\Cc1c(O)cc(O)c2c(=O)cc(-c3ccccc3)oc12` the same measures were 0.9, 67%, 6.71, 0.025 µM and 1.35.
Turning to `CC(C)Oc1cc2oc(-c3ccccc3)cc(=O)c2c(O)c1C(C)C`, the Relative daunomycin accumulation with K562 is on record as 0.29. Besides, in series [1], the “Delta Fmax” value came out at 44.5%. In series [2], this compound displayed a logP of 6.6. The same compound showed a Kd in series [3] of 0.28 µM. Moreover, the Hydrophobicity index in series [4] is recorded as 1.248.
For `CC(C)=CCc1c(O)cc(O)c2c(=O)cc(-c3ccccc3)oc12` the same measures were 1.52, 81%, 6.2, 0.28 µM and 0.853.
Take `CC(C)=CCc1c(O)c(CC=C(C)C)c2oc(-c3ccccc3)cc(=O)c2c1O`: the Relative daunomycin accumulation in the series with K562 came to 0.84. In series [1], the “Delta Fmax” value is given as 21.5%. This compound returned a logP in series [2] of 6.56. The Kd in series [3] was 0.015 µM. The compound also displayed a Hydrophobicity index in series [4] of 1.296.
The like results for `COc1cc2oc(-c3ccccc3)cc(=O)c2c(O)c1C` were, in that order, 0.3, 57.3%, 6.18, 1.3 µM and 0.842.
The like results for `O=c1cc(-c2ccccc2)oc2cc(O)cc(O)c12` [CHRYSIN] were, in that order, 0.2, 94.6%, 5.7, 13.1 µM and 0.358.
In the case of `COc1cc(O)c2c(=O)cc(-c3ccccc3)oc2c1` [TECHTOCHRYSIN], the Relative daunomycin accumulation with K562 is reported as 0.23. In series [1], the “Delta Fmax” value was determined as 68.1%. This compound also came in with a logP in series [2] of 6.06. For the same compound, in series [3], binding was characterised by a dissociation constant (Kd) of 6.3 µM. This compound gave a Hydrophobicity index in series [4] of 0.719.
